Results collected from several papers.
Compare with care: the assays were run in different laboratories.
Target: D(2) dopamine receptor (DRD2, Homo sapiens, UniProt P14416)

CCc1nc2cc(OCCCCN3CCN(c4cccc(Cl)c4Cl)CC3)ccc2s1  EC50 (cAMP; agonist; luciferase): 98 nM
O=C1c2ccccc2CCN1CCCCN1CCN(c2cccc(Cl)c2Cl)CC1  Ki (ligand displacement; radioligand): 14 nM
COc1ccc(CCC2=NCCN2CCc2ccccc2)cc1  Ki (ligand displacement; radioligand): > 10000 nM
O=C1c2ccccc2CCN1CCCCN1CCN(c2ccccn2)CC1  Ki (ligand displacement; radioligand): 805 nM
CCN(CC)c1ccc(C2Nc3ccc(C(=O)c4ccccc4)cc3NC3=C2C(=O)CC(C)(C)C3)cc1 (centres unmarked)  Ki (cell-free assay; radioligand): > 10000 nM
Oc1cccc(CCC2=NCCN2CCc2ccccc2)c1  Ki (ligand displacement; radioligand): > 10000 nM
CC(C)c1nc2cc(OCCCCN3CCN(c4cccc5c4OCCN5)CC3)ccc2s1  EC50 (β-arrestin recruitment; agonist): 16 nM
CCOCc1nc(O)c(-c2nnc(Cc3ccc(Cl)cn3)o2)c(O)c1-c1c(OC)cccc1OC  IC50 (ligand displacement; radioligand): > 30000 nM
Oc1cccc(CCC2=NCCN2Cc2ccccc2)c1  Ki (ligand displacement; radioligand): > 10000 nM
CNC(=O)[C@@]12C[C@@H]1[C@@H](n1cnc3c(NC)nc(C#Cc4cccs4)nc31)[C@H](O)[C@@H]2O  Ki (cell-free assay; radioligand): > 10000 nM
FC(F)(F)c1nc2cc(OCCCCN3CCN(c4cccc(Cl)c4Cl)CC3)ccc2s1  EC50 (cAMP; agonist; luciferase): 140 nM
CCO[C@H]1CCN(Cc2c(OC)cc(C)c3[nH]ccc23)[C@H](c2ccc(C(=O)O)cc2)C1  Kd (cell-free assay): > 30000 nM
COc1ccc2c(c1)C(=O)N(CCCN1CCN(c3ccccc3OC)CC1)C2  Ki (ligand displacement; radioligand): 1500 nM
CCCCN1CCC(COC(=O)c2ccc(N)c(OCF)c2)CC1  Ki (cell-free assay; radioligand): > 10000 nM
